A short description of data set [1]: melting temperature; fluorescence melt of hairpins on a sequencing array, two-state fit, raised by 9.35 °C to match UV melts. Conditions: sodium 0.088 M. The gist of the method: (§1)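 Library hairpins on a sequenced MiSeq flow cell carried annealed Cy3 and quencher oligos, and their Cy3 fluorescence was imaged in 50 mM Na-HEPES pH 8.0 with 25 mM NaCl, in 2.5 °C steps up to 60 °C. Signals were normalised to Cy3 before quenching and to control constructs. Melting temperature and folding enthalpy were obtained from bootstrapped two-state fits, combined by inverse-variance weighting across four replicates, and the fitted temperatures were then raised by 9.35 °C to match UV melts.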

The nature of data set [2]: folding enthalpy; higher = less favourable; fluorescence melt of hairpins on a sequencing array, two-state fit. The following applies: sodium 0.088 M. In short, it runs like this: as §1

Take GACATAGGAAACTGTGTC ((((.((....)).)))): the Tm in data set [1] turned out to be 44.4 °C. For the same sequence, the folding enthalpy in data set [2] was -169 kJ/mol.
Turning to GACATCCGAAAGGACGTC (((.(((....))).))), in data set [1], the Tm was 49 °C. Further, the folding enthalpy in data set [2] is -155 kJ/mol.
In the same order, the values of GACATCGGAAACGGTGTC ((((.((....)).)))) are 52.2 °C and -197 kJ/mol.
The like results for GACATGGAAACATGTC ((((((....)))))) were, in that order, 56 °C and -160 kJ/mol.
The like results for GACATTGGAAACAACGTC (((.(((....))).))) were, in that order, 34 °C and -97.2 kJ/mol.
Turning to GACCAAACGAAAGTTGTC (((..(((....)))))), in data set [1], the Tm turned out to be 31 °C. In data set [2], the folding enthalpy was -57.7 kJ/mol.
For GACCAACCGAAAGGTGTC (((..(((....)))))), the Tm in data set [1] came to 35.5 °C. Further, the folding enthalpy in data set [2] is -54.4 kJ/mol.
In the same order, the values of GACCAAGCGAAAGCTGTC (((..(((....)))))) are 37.2 °C and -56.3 kJ/mol.
For GACCAAGGAAACTTGGCC (.(((((....))))).), the Tm in data set [1] was 41.7 °C. Besides, the folding enthalpy in data set [2] was -69.4 kJ/mol.
In the same order, the values of GACCAAGGAAACTTGGTC (((((((....))))))) are 60.5 °C and -150 kJ/mol.
GACCACGAAAGTGGTGTC ((((((....)))..))): the Tm in data set [1] turned out to be 55.4 °C. Besides, the folding enthalpy in data set [2] is -51.2 kJ/mol.
The like results for GACCACGGAAACATGGCC (.(((.(....).))).) were, in that order, 24.4 °C and -41.4 kJ/mol.
For the sequence GACCACGGAAACATGGTC (((((.(....).))))), the Tm in data set [1] was found to be 43.4 °C. In data set [2], the folding enthalpy is -149 kJ/mol.
In the same order, the values of GACCAGCGAAAGCTCGTC (((.(((....))).))) are 42.4 °C and -77.9 kJ/mol.
In the same order, the values of GACCAGGAAACTGGTC ((((((....)))))) are 63.4 °C and -163 kJ/mol.
In the same order, the values of GACCAGGGAAACCTGGCC (.(((((....))))).) are 45.5 °C and -63.8 kJ/mol.
In the case of GACCATGCGAAAGCAGTC (((..(((....)))))), the Tm in data set [1] amounted to 30.2 °C. For the same sequence, in data set [2], the folding enthalpy was -44.5 kJ/mol.
In the case of GACCATGGAAACACGGTC ((((.((....)).)))), the Tm in data set [1] was 42.5 °C. Further, the folding enthalpy in data set [2] is -133 kJ/mol.
With GACCATGGAAACATGGCC (.(((((....))))).), the Tm in data set [1] was determined as 46 °C. In addition, the folding enthalpy in data set [2] is -63.7 kJ/mol.
In the same order, the values of GACCCAACGAAAGTTGTC (((..(((....)))))) are 29 °C and -44 kJ/mol.
The like results for GACCCACGAAAGTGAGTC (((.(((....))).))) were, in that order, 51.2 °C and -130 kJ/mol.
The like results for GACCCCCGAAAGGGGTC (((.(((....)))))) were, in that order, 67.5 °C and -83.1 kJ/mol.
With GACCCCGAAAGGGGAGTC ((((((....)))..))), in data set [1], the Tm amounted to 44.6 °C. In data set [2], the folding enthalpy is -41.3 kJ/mol.
The like results for GACCCCGAAAGGGGGGTC ((((((....)))..))) were, in that order, 67.4 °C and -55.6 kJ/mol.
The like results for GACCCCGAAAGGGTAGTC ((((((....)))..))) were, in that order, 44.4 °C and -62.9 kJ/mol.
In the same order, the values of GACCCCGCGAAAGCGGTC (((..(((....)))))) are 28 °C and -24.8 kJ/mol.
On to GACCCCGGAAACGAGGCC (.((.((....)).)).), for which the Tm in data set [1] was 27.5 °C. The folding enthalpy in data set [2] is -62.6 kJ/mol.
The like results for GACCCCGGAAACGAGGTC ((((.((....)).)))) were, in that order, 48 °C and -155 kJ/mol.
The like results for GACCCCGGAAACGGAGTC (((.(((....))).))) were, in that order, 47.2 °C and -132 kJ/mol.
The like results for GACCCGCGAAAGCGCGTC (((.(((....))).))) were, in that order, 47.8 °C and -91.7 kJ/mol.
Take GACCCGGGAAACCAGGCC (.((.((....)).)).): the Tm in data set [1] turned out to be 24.7 °C. Moreover, the folding enthalpy in data set [2] is -45.1 kJ/mol.
The like results for GACCCGGGAAACCAGGTC ((((.((....)).)))) were, in that order, 45.8 °C and -115 kJ/mol.
The like results for GACCCGGGAAACCGGACC (..((((....))))..) were, in that order, 30.3 °C and -43 kJ/mol.
GACCCGGGAAACTGGGTC (((((.(....).))))): the Tm in data set [1] stood at 59.2 °C. For the same sequence, the folding enthalpy in data set [2] is -156 kJ/mol.
In the same order, the values of GACCCTGAAAAGGGTC ((((((....)))))) are 67.5 °C and -141 kJ/mol.
The like results for GACCGAGGAAACTCAGTC (((.(((....))).))) were, in that order, 34.4 °C and -88 kJ/mol.
The like results for GACCGCCGAAAGGCGTC (((.(((....)))))) were, in that order, 45.4 °C and -36.4 kJ/mol.

(Values after the array DNA melting data of Ke et al. (doi:10.1101/2024.01.08.574731).)
